Results from ChEMBL document CHEMBL1955783, “Identification and optimization of small molecule antagonists of vasoactive intestinal peptide receptor-1 (VIPR1)” (Bioorg Med Chem Lett, 2012).
The source made the active and inactive calls. No cut-off for these calls is given here.

Tests used:
Calu-6 = test: Cytotoxicity against human Calu6 cells expressing VIPR1 up to 10 uM in presence of 2% serum; assay type: functional, cell-based
How it was run: (§1)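 Cell proliferation in H727, H1299 and Calu6 lines, chosen for high VIPR1 expression. Medium held 2% serum to limit albumin sequestration. Compounds were tested at concentrations up to 10 µM.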

NCI-H1299 = test: Cytotoxicity against human NCI-H1299 cells expressing VIPR1 up to 10 uM in presence of 2% serum; assay type: functional, cell-based; how it was run: as §1
NCI-H727 = test: Cytotoxicity against human NCI-H727 cells expressing VIPR1 up to 10 uM in presence of 2% serum; assay type: functional, cell-based; how it was run: as §1
[1] = Plasma protein binding in human; assay type: ADME, cell-free; conditions: read-out: PPB (converted)
[2] = Plasma protein binding in mouse; assay type: ADME, cell-free; conditions: read-out: PPB (converted)
[3] = biological target: T1, Vasoactive intestinal polypeptide receptor 1 (Rattus norvegicus) (UniProt P30083); test: Displacement of [125I]VIP from vasoactive intestinal peptide receptor 1 in rat RKE cell membrane after 3 hrs by TopCount assay; assay type: cell membranes
T1 sequence (whole entry): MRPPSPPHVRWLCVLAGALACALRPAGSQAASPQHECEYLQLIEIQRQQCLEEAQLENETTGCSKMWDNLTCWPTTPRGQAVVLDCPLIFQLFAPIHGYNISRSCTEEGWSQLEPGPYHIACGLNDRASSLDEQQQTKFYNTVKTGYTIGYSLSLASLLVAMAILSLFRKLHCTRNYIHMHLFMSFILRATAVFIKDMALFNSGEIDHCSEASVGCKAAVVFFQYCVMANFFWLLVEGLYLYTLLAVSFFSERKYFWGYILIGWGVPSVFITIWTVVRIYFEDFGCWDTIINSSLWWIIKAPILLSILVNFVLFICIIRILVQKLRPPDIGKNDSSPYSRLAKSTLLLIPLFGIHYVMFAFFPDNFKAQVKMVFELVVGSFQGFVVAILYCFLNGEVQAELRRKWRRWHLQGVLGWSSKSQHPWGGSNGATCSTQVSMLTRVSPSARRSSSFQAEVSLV
How it was run: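 Membranes from RKE-VIPR cells, 5 µg/well final, preincubated 10 min at room temperature with wheat germ agglutinin-coated PVT beads in 50 mM HEPES, 5 mM MgCl2, 1 mM CaCl2, 0.1% BSA. IC50 taken from a four-parameter logistic fit after subtracting nonspecific binding, defined with excess VIP.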

[4] = biological target: T2, Vasoactive intestinal polypeptide receptor 1 (Rattus norvegicus, UniProt P30083); test: Antagonist activity at vasoactive intestinal peptide receptor 1 in rat RKE cells assessed as inhibition of VIP-induced intracellular cAMP accumulation incubated for 15 mins prior to VIP-stimulation measured after 30 mins by HTRF assay
T2 sequence (P30083 whole entry): T1 sequence (whole entry)

CC(C)c1cc(C(C)(C)C)cc(-c2ccc(F)cc2)c1CO
Activity (Calu-6): inactive
Activity (NCI-H1299): inactive
Activity (NCI-H727): inactive
fraction unbound [1]: 0.1
fraction unbound [2]: 0.1
Activity [3]: Active
IC50 [4]: 0.74 µM

CC(C)c1cc(C(C)(C)C)cc(-c2ccc3ccccc3c2)c1CO
Activity (Calu-6): inactive
Activity (NCI-H1299): inactive
Activity (NCI-H727): inactive
Activity [3]: Active
IC50 [4]: 0.12 µM
